# Assay results published in ChEMBL document CHEMBL2062460, “Disubstituted thiourea derivatives and their activity on CNS: synthesis and biological evaluation” (Eur J Med Chem, 2012).
# Activity calls are given as the source filed them. The rule behind the calls is not given here.
# Legend:
# [1] = Cytotoxicity against human MT4 cells after 96 hrs by MTT assay; format: cell-based
# [2] = test system: Human immunodeficiency virus 1; assay: Antiviral activity against HIV1 infected in human MT4 cells assessed as virus-induced cytopathogenicity after 4 days by MTT assay; format: functional, organism-based; conditions: Human immunodeficiency virus 1, MT4, 96 h
# Micrococcus luteus [3] = assay: Antibacterial activity against Micrococcus luteus ATCC 9341 after 18 hrs by twofold serial agar dilution technique; format: functional; conditions: ATCC 9341, 18 h
# [4] = test system: Staphylococcus epidermidis; assay: Antibacterial activity against Staphylococcus epidermidis ATCC 12228 after 18 hrs by twofold serial agar dilution technique; format: functional; conditions: ATCC 12228, 18 h
# How it was run: (§1)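 Twofold serial agar dilution on Mueller–Hinton II agar, following CLSI guidelines. Compounds were dissolved in methanol or DMSO and tested at final agar concentrations of 3.125–400 µg/mL. Final inoculum was 10^4 CFU/mL.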
# Bacillus cereus [5] = assay: Antibacterial activity against Bacillus cereus ATCC 11778 after 18 hrs by twofold serial agar dilution technique; format: functional; conditions: ATCC 11778, 18 h
# Staphylococcus aureus [6] = assay: Antibacterial activity against Staphylococcus aureus ATCC 6538 after 18 hrs by twofold serial agar dilution technique; format: functional; conditions: ATCC 6538, 18 h; how it was run: as §1
# Staphylococcus aureus [7] = assay: Antibacterial activity against Staphylococcus aureus ATCC 25923 after 18 hrs by twofold serial agar dilution technique; format: functional; conditions: ATCC 25923, 18 h; how it was run: as §1
# Micrococcus luteus [8] = assay: Antibacterial activity against Micrococcus luteus ATCC 10240 after 18 hrs by twofold serial agar dilution technique; format: functional; conditions: ATCC 10240, 18 h
# Staphylococcus aureus [9] = assay: Antibacterial activity against Staphylococcus aureus NCTC 4163 after 18 hrs by twofold serial agar dilution technique; format: functional; conditions: NCTC 4163, 18 h; how it was run: as §1
# Enterococcus hirae [10] = assay: Antibacterial activity against Enterococcus hirae ATCC 10541 after 18 hrs by twofold serial agar dilution technique; format: functional; conditions: ATCC 10541, 18 h
# Bacillus subtilis [11] = assay: Antibacterial activity against Bacillus subtilis ATCC 6633 after 18 hrs by twofold serial agar dilution technique; format: functional; conditions: ATCC 6633, 18 h
# Staphylococcus aureus [12] = assay: Antibacterial activity against Staphylococcus aureus ATCC 29213 after 18 hrs by twofold serial agar dilution technique; format: functional; conditions: ATCC 29213, 18 h; how it was run: as §1
# Pseudomonas aeruginosa [13] = assay: Antibacterial activity against Pseudomonas aeruginosa NCTC 6749 at 400 ug/disc after 18 hrs by disc diffusion method; format: functional, organism-based
# How it was run: (§2)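 Disc diffusion per CLSI on Mueller–Hinton II agar; 9 mm paper discs loaded from methanol or DMSO solutions to 400 µg per disc, dried; growth inhibition zone diameter read after 18 h at 35 °C.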
# Micrococcus luteus [14] = assay: Antibacterial activity against Micrococcus luteus ATCC 9341 at 400 ug/disc after 18 hrs by disc diffusion method; format: functional; how it was run: as §2
# Pseudomonas aeruginosa [15] = assay: Antibacterial activity against Pseudomonas aeruginosa ATCC 27853 at 400 ug/disc after 18 hrs by disc diffusion method; format: functional, organism-based; how it was run: as §2
# Bacillus subtilis [16] = assay: Antibacterial activity against Bacillus subtilis ATCC 6633 at 400 ug/disc after 18 hrs by disc diffusion method; format: functional; conditions: ATCC 6633, 18 h, read-out: DIZ; how it was run: as §2
# Escherichia coli [17] = assay: Antibacterial activity against Escherichia coli ATCC 10538 at 400 ug/disc after 18 hrs by disc diffusion method; format: functional, organism-based; how it was run: as §2
# Pseudomonas aeruginosa [18] = assay: Antibacterial activity against Pseudomonas aeruginosa ATCC 15442 at 400 ug/disc after 18 hrs by disc diffusion method; format: functional, organism-based; how it was run: as §2
# Staphylococcus aureus [19] = assay: Antibacterial activity against Staphylococcus aureus NCTC 4163 at 400 ug/disc after 18 hrs by disc diffusion method; format: functional; how it was run: as §2
# Staphylococcus aureus [20] = assay: Antibacterial activity against Staphylococcus aureus ATCC 6538 at 400 ug/disc after 18 hrs by disc diffusion method; format: functional; how it was run: as §2
# Staphylococcus aureus [21] = assay: Antibacterial activity against Staphylococcus aureus ATCC 25923 at 400 ug/disc after 18 hrs by disc diffusion method; format: functional; how it was run: as §2
# Staphylococcus aureus [22] = assay: Antibacterial activity against Staphylococcus aureus ATCC 29213 at 400 ug/disc after 18 hrs by disc diffusion method; format: functional; how it was run: as §2
# Escherichia coli [23] = assay: Antibacterial activity against Escherichia coli ATCC 25922 at 400 ug/disc after 18 hrs by disc diffusion method; format: functional, organism-based; how it was run: as §2
# Proteus vulgaris = assay: Antibacterial activity against Proteus vulgaris NCTC 4635 at 400 ug/disc after 18 hrs by disc diffusion method; format: functional, organism-based; how it was run: as §2
# [24] = test system: Bordetella bronchiseptica; assay: Antibacterial activity against Bordetella bronchiseptica ATCC 4617 at 400 ug/disc after 18 hrs by disc diffusion method; format: functional, organism-based; how it was run: as §2
# Candida albicans [25] = assay: Antifungal activity against Candida albicans ATCC 90028 at 400 ug/disc after 18 hrs by disc diffusion method; format: functional, organism-based
# How it was run: (§3)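 Yeasts tested by disc diffusion (CLSI) on RPMI agar with 2% glucose; 9 mm paper discs bearing 400 µg compound from methanol or DMSO solution; inhibition zone diameter read after 18 h at 35 °C.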
# Bacillus cereus [26] = assay: Antibacterial activity against Bacillus cereus ATCC 11778 at 400 ug/disc after 18 hrs by disc diffusion method; format: functional; how it was run: as §2
# Candida parapsilosis = assay: Antifungal activity against Candida parapsilosis ATCC 22019 at 400 ug/disc after 18 hrs by disc diffusion method; format: functional, organism-based; how it was run: as §3
# Micrococcus luteus [27] = assay: Antibacterial activity against Micrococcus luteus ATCC 10240 at 400 ug/disc after 18 hrs by disc diffusion method; format: functional; conditions: ATCC 10240, 18 h, read-out: DIZ; how it was run: as §2
# [28] = test system: Staphylococcus epidermidis; assay: Antibacterial activity against Staphylococcus epidermidis ATCC 12228 at 400 ug/disc after 18 hrs by disc diffusion method; format: functional; how it was run: as §2
# Enterococcus hirae [29] = assay: Antibacterial activity against Enterococcus hirae ATCC 10541 at 400 ug/disc after 18 hrs by disc diffusion method; format: functional; how it was run: as §2
# Candida albicans [30] = assay: Antifungal activity against Candida albicans ATCC 10231 at 400 ug/disc after 18 hrs by disc diffusion method; format: functional, organism-based; how it was run: as §3
# Escherichia coli [31] = assay: Antibacterial activity against Escherichia coli NCTC 8196 at 400 ug/disc after 18 hrs by disc diffusion method; format: functional, organism-based; how it was run: as §2
# [32] = test system: Staphylococcus epidermidis; assay: Antibacterial activity against methicillin-resistant Staphylococcus epidermidis clinical isolate 317/08 after 18 hrs by twofold serial agar dilution technique; format: functional; conditions: clinical isolate 317/08, 18 h
# How it was run: (§4)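 Clinical isolates came from patients in Warsaw Medical University Hospitals and were classed as methicillin-susceptible or -resistant. MIC was determined by twofold serial agar dilution on Mueller–Hinton II agar (CLSI), 3.125–400 µg/mL in agar, with compounds in methanol or DMSO. Inoculum was 10^4 CFU/mL and plates were read after 18 h at 35 °C.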
# [33] = test system: Staphylococcus epidermidis; assay: Antibacterial activity against methicillin-resistant Staphylococcus epidermidis clinical isolate 340/09 after 18 hrs by twofold serial agar dilution technique; format: functional; conditions: clinical isolate 340/09, 18 h; how it was run: as §4
# [34] = test system: Staphylococcus epidermidis; assay: Antibacterial activity against methicillin-resistant Staphylococcus epidermidis clinical isolate 377/09 after 18 hrs by twofold serial agar dilution technique; format: functional; conditions: clinical isolate 377/09, 18 h; how it was run: as §4
# [35] = test system: Staphylococcus epidermidis; assay: Antibacterial activity against methicillin-resistant Staphylococcus epidermidis clinical isolate 318/08 after 18 hrs by twofold serial agar dilution technique; format: functional; conditions: clinical isolate 318/08, 18 h; how it was run: as §4
# [36] = test system: Staphylococcus epidermidis; assay: Antibacterial activity against methicillin-resistant Staphylococcus epidermidis clinical isolate 311/08 after 18 hrs by twofold serial agar dilution technique; format: functional; conditions: clinical isolate 311/08, 18 h; how it was run: as §4
# [37] = test system: Staphylococcus epidermidis; assay: Antibacterial activity against methicillin-resistant Staphylococcus epidermidis clinical isolate 341/09 after 18 hrs by twofold serial agar dilution technique; format: functional; conditions: clinical isolate 341/09, 18 h; how it was run: as §4
# [38] = test system: Staphylococcus epidermidis; assay: Antibacterial activity against methicillin-resistant Staphylococcus epidermidis clinical isolate 316/08 after 18 hrs by twofold serial agar dilution technique; format: functional; conditions: clinical isolate 316/08, 18 h; how it was run: as §4
# [39] = test system: Staphylococcus epidermidis; assay: Antibacterial activity against methicillin-resistant Staphylococcus epidermidis clinical isolate 342/09 after 18 hrs by twofold serial agar dilution technique; format: functional; conditions: clinical isolate 342/09, 18 h; how it was run: as §4
# [40] = test system: Staphylococcus epidermidis; assay: Antibacterial activity against methicillin-resistant Staphylococcus epidermidis clinical isolate 315/08 after 18 hrs by twofold serial agar dilution technique; format: functional; conditions: clinical isolate 315/08, 18 h; how it was run: as §4
# [41] = test system: Staphylococcus epidermidis; assay: Antibacterial activity against methicillin-resistant Staphylococcus epidermidis clinical isolate 343/09 after 18 hrs by twofold serial agar dilution technique; format: functional; conditions: clinical isolate 343/09, 18 h; how it was run: as §4
smiles,measurement,setting,value
COc1ccc(NC(=S)Nc2nc[nH]n2)cc1,CC50 at 96 h,[1],> 100 µM
same,EC50,[2],> 100 µM
O=C1Nc2ccc(Cl)cc2[C@@](C#CC2CC2)(C(F)(F)F)O1 [EFAVIRENZ],CC50 at 96 h,[1],37 µM
O=C(O)c1cn(C2CC2)c2cc(N3CCNCC3)c(F)cc2c1=O [CIPROFLOXACIN],MIC,Micrococcus luteus [3],2 µg/mL
same,MIC,[4],0.5 µg/mL
same,MIC,Bacillus cereus [5],0.5 µg/mL
same,MIC,Staphylococcus aureus [6],0.5 µg/mL
same,MIC,Staphylococcus aureus [7],0.5 µg/mL
same,MIC,Micrococcus luteus [8],1 µg/mL
same,MIC,Staphylococcus aureus [9],0.5 µg/mL
same,MIC,Enterococcus hirae [10],4 µg/mL
same,MIC,Bacillus subtilis [11],< 0.125 µg/mL
same,MIC,Staphylococcus aureus [12],0.5 µg/mL
Cc1ccc(NC(=S)Nc2nc[nH]n2)cc1,diameter of the inhibition zone (DIZ),Pseudomonas aeruginosa [13],inactive
same,diameter of the inhibition zone (DIZ),Micrococcus luteus [14],inactive
same,diameter of the inhibition zone (DIZ),Pseudomonas aeruginosa [15],inactive
same,zone of inhibition at 400 µg/disc,Bacillus subtilis [16],13 mm
same,diameter of the inhibition zone (DIZ),Escherichia coli [17],inactive
same,diameter of the inhibition zone (DIZ),Pseudomonas aeruginosa [18],inactive
same,diameter of the inhibition zone (DIZ),Staphylococcus aureus [19],inactive
same,diameter of the inhibition zone (DIZ),Staphylococcus aureus [20],inactive
same,diameter of the inhibition zone (DIZ),Staphylococcus aureus [21],inactive
same,diameter of the inhibition zone (DIZ),Staphylococcus aureus [22],inactive
same,diameter of the inhibition zone (DIZ),Escherichia coli [23],inactive
same,diameter of the inhibition zone (DIZ),Proteus vulgaris,inactive
same,diameter of the inhibition zone (DIZ),[24],inactive
same,CC50 at 96 h,[1],59 µM
same,diameter of the inhibition zone (DIZ),Candida albicans [25],inactive
same,diameter of the inhibition zone (DIZ),Bacillus cereus [26],inactive
same,diameter of the inhibition zone (DIZ),Candida parapsilosis,inactive
same,zone of inhibition at 400 µg/disc,Micrococcus luteus [27],12 mm
same,diameter of the inhibition zone (DIZ),[28],inactive
same,EC50,[2],> 50 µM
same,diameter of the inhibition zone (DIZ),Enterococcus hirae [29],inactive
same,diameter of the inhibition zone (DIZ),Candida albicans [30],inactive
same,diameter of the inhibition zone (DIZ),Escherichia coli [31],inactive
Nc1ncnn1/C(S)=N/C1CCCCC1,MIC,[32],25 µg/mL
same,MIC,[33],12.5 µg/mL
same,MIC,[34],25 µg/mL
same,CC50 at 96 h,[1],> 100 µM
same,MIC,[35],12.5 µg/mL
same,MIC,[36],25 µg/mL
same,MIC,[37],25 µg/mL
same,MIC,[38],25 µg/mL
same,MIC,[39],25 µg/mL
same,MIC,[40],12.5 µg/mL
same,EC50,[2],> 100 µM
same,MIC,[41],12.5 µg/mL
O=C(NC(=S)Nc1nc[nH]n1)c1ccccc1,CC50 at 96 h,[1],> 100 µM
same,EC50,[2],> 100 µM
S=C(Nc1ccc(Cl)c(Cl)c1)Nc1nc[nH]n1,CC50 at 96 h,[1],47 µM
same,EC50,[2],> 47 µM
